In ChEMBL document CHEMBL4673174, “meta-Substituted benzenesulfonamide: a potent scaffold for the development of metallo-beta-lactamase ImiS inhibitors” (RSC Med Chem, 2020):
pIC50, pKi: −log10 of the molar value. ≈ marks a conversion by molar mass, not a printed value. Calls of active or inactive are those of the source. The calls are words filed in the database; no cut-off is given here.

Assays:
Bacteria [1] = experiment: Inhibition of bacterial ImiS expressed in Escherichia coli BL21 (DE3) at 20 uM using imipenem as substrate by spectrometry analysis relative to control
How it was run: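 Purified ImiS with imipenem (40 μM) in 30 mM Tris pH 7.0; inhibitor at 20 μM, DMSO below 0.5%. Hydrolysis followed at 300 nm by UV-vis; initial rates in triplicate, averaged. Percent inhibition = activity without inhibitor (100%) minus residual activity.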

Bacteria [2] = experiment: Inhibition of beta-lactamase ImiS (unknown origin) expressed in Escherichia coli BL21 (DE3) assessed as potentiation of meropenem induced antibacterial activity by measuring meropenem MIC at 64 ug/ml incubated for 16 hrs by CLSI broth microdilution method (reference value: 64 ug/ml); settings: dose 64.0 µg/ml
Bacteria [3] = experiment: Inhibition of bacterial NDM-1 expressed in Escherichia coli BL21 (DE3) at 20 uM using cefazolin as substrate by spectrometry analysis relative to control
How it was run: (§1)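 Purified L1 or NDM-1; cefazolin (40 μM) substrate, hydrolysis monitored at 262 nm by UV-vis. Inhibitor at 20 μM. Initial rates with and without inhibitor measured in triplicate and averaged; percent inhibition = uninhibited activity (100%) minus residual activity.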

Bacteria [4] = experiment: Inhibition of bacterial L1 expressed in Escherichia coli BL21 (DE3) at 20 uM using cefazolin as substrate by spectrometry analysis relative to control; how it was run: as §1
Bacteria [5] = experiment: Inhibition of beta-lactamase ImiS (unknown origin) in expressed Escherichia coli BL21 (DE3) assessed as potentiation of imipenem induced antibacterial activity by measuring imipenem MIC at 64 ug/ml incubated for 16 hrs by CLSI broth microdilution method (reference value: 16 ug/ml); settings: dose 64.0 µg/ml
How it was run: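 E. coli BL21 (DE3) carrying pET26b-ImiS grown in MH broth to OD600 0.5, diluted to 1 × 10^5 CFU mL–1. CLSI broth dilution; imipenem serially diluted, inhibitor at 64 μg mL–1 stock.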

[6] = Inhibition of bacterial ImiS expressed in Escherichia coli BL21 (DE3) using imipenem as substrate preincubated for 3 hrs with enzyme followed by substrate addition by spectrometry analysis; set-up: species or system Bacteria
How it was run: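 Purified ImiS preincubated 3 h with inhibitor (six concentrations, 0.01–20 μM; DMSO below 0.5%) in 30 mM Tris pH 7.0, 25 °C; imipenem 40 μM. Hydrolysis read at 300 nm, rates in triplicate. IC50 from linear fit of mean percent inhibition against inhibitor concentration.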

[7] = Cytotoxicity against mouse L929 cells assessed as cell viability up to 200 uM measured after 48 hrs by MTT assay; assay type: cell-based; settings: read-out: Activity
Escherichia coli [8] = experiment: Antibacterial activity against Escherichia coli BL21 (DE3) assessed as inhibition of bacterial growth incubated for 16 hrs by CLSI broth microdilution method; assay type: functional
[9] = Mixed type inhibition of bacterial ImiS using varying levels of imipenem as substrate assessed as hydrolysis by Line weaver Burk plot analysis; set-up: species or system Bacteria
How it was run: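 Initial imipenem hydrolysis rates by ImiS at 20, 40, 60, 80 and 100 μM substrate, inhibitor at 0, 1, 5 and 10 μM; 300 nm read-out, triplicate. Mode assigned from Lineweaver–Burk plots; Ki from fits of initial velocity against substrate concentration at each inhibitor level.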

Escherichia coli [10] = experiment: In vivo antibacterial activity against Escherichia coli BL21(DE3) expressing ImiS infected in Kunming mouse assessed as reduction in bacterial load liver at 10 mg/kg, ip administered after 2 hrs post infection and measured after 24 hrs; assay type: functional, organism-based
How it was run: (§2)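 Kunming mice (male and female, 20 ± 2 g), six per group, infected ip with 200 μL E. coli BL21 (DE3)-ImiS suspension (OD600 = 1.0). At 2 h, single ip dose: PBS, meropenem 10 mg kg–1, inhibitor 10 mg kg–1, or meropenem plus inhibitor (each 10 mg kg–1). Euthanized 24 h post-infection; 0.1 g spleen and liver homogenized in 1 mL PBS, serially diluted, plated on LB agar for cfu.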

Mus musculus [11] = experiment: In vivo antibacterial activity against Escherichia coli BL21 (DE3) expressing ImiS infected in Kunming mouse assessed as reduction in bacterial load spleen at 10 mg/kg, ip administered after 2 hrs post infection and measured after 24 hrs; assay type: functional, organism-based; how it was run: as §2
Mus musculus [12] = experiment: In vivo inhibition of beta-lactamase ImiS (unknown origin) expressed in Escherichia coli BL21 (DE3) infected in Kunming mouse assessed as potentiation of meropenem-induced reduction in bacterial load in spleen at 10 mg/kg, ip administered after 2 hrs post infection and measured after 24 hrs; assay type: functional, organism-based; how it was run: as §2
Mus musculus [13] = experiment: In vivo inhibition of beta-lactamase ImiS (unknown origin) expressed in Escherichia coli BL21 (DE3) infected in Kunming mouse assessed as potentiation of meropenem-induced reduction in bacterial load in liver at 10 mg/kg, ip administered after 2 hrs post infection and measured after 24 hrs; assay type: functional, organism-based; how it was run: as §2
Bacteria [14] = experiment: Inhibition of bacterial ImiS expressed in Escherichia coli BL21 (DE3) at 10 uM using imipenem as substrate by spectrometry analysis relative to control
How it was run: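 Time and concentration dependence: ImiS incubated with inhibitor at 0.5, 1 or 5 μM over varying times, or over 0.01–10 μM for the inhibition curve; residual activity against imipenem measured spectrophotometrically at 300 nm in 30 mM Tris pH 7.0.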

Bacteria [15] = experiment: Inhibition of bacterial ImiS expressed in Escherichia coli BL21 (DE3) by measuring hydrolysis of imipenem using imipenem as substrate preincubated for 3 hrs with enzyme followed by substrate addition by isothermal titration calorimetric method; settings: dose microM 0.1-10, time 3.0 hrs
How it was run: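 ITC, single-injection mode, 25 °C, 30 mM Tris with 0.5% DMSO. ImiS (100 nM) preincubated 3 h with inhibitor (0–10 μM), then one 38 μL injection of imipenem (0.5 mM); stirring 750 rpm. Heat flow (dq/dt) recorded every 1 s until return to baseline.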

inhibition (Bacteria [1]) [%] | MIC (Bacteria [2]) [µg/mL] | inhibition (Bacteria [3]) [%] | inhibition (Bacteria [4]) [%] | MIC (Bacteria [5]) [µg/mL] | pIC50 [6] | pKi [9] | inhibition (Bacteria [14]) [%] | inhibition (Bacteria [15]) | Compound | viability at 48 h [7] [%] | MIC (Escherichia coli [8]) [µg/mL] | Activity (Escherichia coli [10]) | Activity (Mus musculus [11]) | inhibition (Mus musculus [12]) | inhibition (Mus musculus [13])
> 70 | 32 | < 20 | < 20 | 8 | 5.25 | – | – | – | NS(=O)(=O)c1ccc(NC(=O)c2ccc(O)cc2)cc1 | – | – | – | – | – | –
> 70 | 32 | < 20 | < 20 | 8 | 5.34 | – | – | – | CC(C)(C)c1ccc(C(=O)Nc2ccccc2S(N)(=O)=O)cc1 | > 80 | – | – | – | – | –
> 70 | 16 | < 20 | < 20 | 4 | 6.85 | – | – | – | NS(=O)(=O)c1cccc(NC(=O)c2cccc(Br)c2)c1 | – | – | – | – | – | –
> 70 | 32 | < 20 | < 20 | 8 | 5.48 | – | – | – | CC(C)(C)c1ccc(C(=O)Nc2ccc(S(N)(=O)=O)cc2)cc1 | – | – | – | – | – | –
> 70 | 32 | < 20 | < 20 | 8 | 5.12 | – | – | – | NS(=O)(=O)c1ccc(NC(=O)c2ccccc2)cc1 | – | – | – | – | – | –
– | – | – | – | – | – | – | – | – | C[C@@H](O)[C@H]1C(=O)N2C(C(=O)O)=C(SCCNC=N)C[C@H]12 [IMIPENEM ANHYDROUS] | – | 0.25 (≈ 0.835 µM) | – | – | – | –
> 70 | 16 | < 20 | < 20 | 4 | 6.64 | – | – | – | CC(C)(C)c1ccc(C(=O)Nc2cccc(S(N)(=O)=O)c2)cc1 | – | – | – | – | – | –
> 70 | 16 | < 20 | < 20 | 4 | 6.07 | – | – | – | NS(=O)(=O)c1cccc(NC(=O)c2cccc([N+](=O)[O-])c2)c1 | – | – | – | – | – | –
> 70 | 32 | < 20 | < 20 | 8 | 5.57 | – | – | – | NS(=O)(=O)c1ccc(NC(=O)c2cccc(Br)c2)cc1 | – | – | – | – | – | –
> 70 | 32 | < 20 | < 20 | 8 | 5.14 | 5.10 | – | – | COC(=O)c1ccc(C(=O)Nc2ccc(S(N)(=O)=O)cc2)cc1 | – | – | – | – | – | –
95 | 16 | < 20 | < 20 | 4 | 6.96 | 6.26 | 92 | Dose-dependent effect | COC(=O)c1ccc(C(=O)Nc2cccc(S(N)(=O)=O)c2)cc1 | > 80 | – | inactive | inactive | Active | Active
> 70 | 16 | < 20 | < 20 | 4 | 6.80 | – | – | – | NS(=O)(=O)c1cccc(NC(=O)CCc2ccccc2)c1 | – | – | – | – | – | –
> 70 | 32 | < 20 | < 20 | 8 | 5.27 | – | – | – | NS(=O)(=O)c1ccccc1NC(=O)c1ccc(Cl)cc1 | – | – | – | – | – | –
> 70 | 16 | < 20 | < 20 | 4 | 6.36 | – | – | – | NS(=O)(=O)c1cccc(NC(=O)c2ccc(Cl)cc2)c1 | > 80 | – | – | – | – | –
> 70 | 32 | < 20 | < 20 | 8 | 5.46 | – | – | – | NS(=O)(=O)c1ccc(NC(=O)CCc2ccccc2)cc1 | – | – | – | – | – | –
> 70 | 32 | < 20 | < 20 | 8 | 5.39 | – | – | – | NS(=O)(=O)c1ccc(NC(=O)CC(c2ccccc2)c2ccccc2)cc1 | – | – | – | – | – | –
> 70 | 16 | < 20 | < 20 | 4 | 6.82 | – | – | – | NS(=O)(=O)c1cccc(NC(=O)c2ccccc2)c1 | – | – | – | – | – | –
– | 32 | – | – | 8 | 5.17 | – | – | – | CCN(CC)c1ccc2c(-c3ccccc3C(=O)Oc3ccc(S(N)(=O)=O)cc3)c3ccc(=[N+](CC)CC)cc-3oc2c1 | – | – | – | – | – | –
> 70 | 32 | < 20 | < 20 | 8 | 5.32 | – | – | – | NS(=O)(=O)c1ccc(NC(=O)c2cccc([N+](=O)[O-])c2)cc1 | – | – | – | – | – | –
> 70 | 32 | < 20 | < 20 | 8 | 5.03 | – | – | – | NS(=O)(=O)c1ccc(NC(=O)c2ccc(C(F)(F)F)cc2)cc1 | – | – | – | – | – | –
> 70 | 32 | < 20 | < 20 | 8 | 5.29 | – | – | – | NS(=O)(=O)c1ccc(NC(=O)c2ccc(Cl)cc2)cc1 | > 80 | – | – | – | – | –
> 70 | 16 | < 20 | < 20 | 4 | 6.51 | – | – | – | NS(=O)(=O)c1cccc(NC(=O)c2ccc(C(F)(F)F)cc2)c1 | – | – | – | – | – | –
